Data as given in PubChem BioAssay AID651846 (The Scripps Research Institute Molecular Screening Center, 2012).
Active and inactive are the calls of the source.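 How the source made its calls: active means IC50 at or below 10 µM; inactive means IC50 above 10 µM.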

Tested on: CHO-S GAL4-VP16 UAS luciferase reporter, luminescence
Test: GAL4-VP16 UAS luciferase reporter inhibitors, late-stage follow-up, counter-screen for NR2E3 agonist project, luminescence, CHO-S cells (AID 651846)
Outline: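 System: CHO-S cells transiently co-transfected with GAL4 DBD–VP16 fusion plus UAS pGL4.31 luciferase; incubation: compound exposure 24 h at 37 °C, 16 h post-transfection; measured by: luciferase luminescence with One-Glo reagent, 10 min at room temperature; compound dosing: dose-response concentration series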

SMILES | IC50
O=c1c(Cl)c(N2CCN(c3ccc(F)cc3)CC2)cnn1C12CC3CC(CC(C3)C1)C2 | > 39.8 µM (inactive)
Cc1cnc(NC(=O)Cc2ccc(Br)cc2)s1 | > 39.8 µM (inactive)
O=C(Nc1cccc(NC(=O)c2c(F)cccc2F)n1)c1c(F)cccc1F | > 39.8 µM (inactive)
COc1cc2nc(CN3CC=C(c4ccccc4)CC3)[nH]c(=O)c2cc1OC | > 39.8 µM (inactive)
O=C(CSc1nnnn1-c1ccc(O)cc1)Nc1ccc(N2CCOCC2)c(Cl)c1 | > 39.8 µM (inactive)
COc1ccc(S(=O)(=O)N2CCCCC2)cc1NC(=S)Nc1cccc(Cl)c1C | > 39.8 µM (inactive)
COc1ccc(S(=O)(=O)N2CCCCC2)cc1NC(=S)Nc1ccccc1 | > 39.8 µM (inactive)
Cc1ccc(NC(=O)CSc2nnnn2-c2ccc3c(c2)OCO3)cc1C | > 39.8 µM (inactive)
Cc1cccc(OCCCC(=O)Nc2nc3ccccc3[nH]2)c1 | > 39.8 µM (inactive)
Cc1cnc(NC(=O)CCCc2nc3ccccc3s2)s1 | > 39.8 µM (inactive)
Cc1cc(C)cc(NC(=O)CCc2nc3sc4c(c3c(=O)[nH]2)CCCC4)c1 | > 39.8 µM (inactive)
COc1ccc(OC)c(NC(=O)CSc2nnnn2-c2ccc3c(c2)OCO3)c1 | > 39.8 µM (inactive)
Cc1ccnc(NC(=O)CSc2cc(=O)n(C)c3ccccc23)c1 | > 39.8 µM (inactive)
O=C(O)CC1(CC(=O)Nc2cc(C(F)(F)F)cc(C(F)(F)F)c2)CCCCC1 | 7.72 µM
COc1ccc2c(CC(=O)Nc3ncc(C)s3)coc2c1 | > 39.8 µM (inactive)
O=C(CSc1nnnn1-c1ccc2c(c1)OCCO2)Nc1nc2c(s1)CCCC2 | > 39.8 µM (inactive)
COc1cccc(N2CCN(c3nc(-c4ccccc4C)cc(=O)[nH]3)CC2)c1 | > 39.8 µM (inactive)
Cc1ccc(-c2nc(NC(=O)CSc3nnnn3-c3ccccc3)ns2)cc1 | > 39.8 µM (inactive)
COc1ccc(NC2c3ccccc3C(=O)N2Cc2ccccc2Cl)cc1OC (stereo unspecified) | > 39.8 µM (inactive)
Cc1cccc(C(=O)N[C@H](C(=O)Nc2ncc(C)s2)C(C)C)c1 | > 39.8 µM (inactive)
Cc1onc(-c2ccccc2Cl)c1C(=O)Nc1nc2c(s1)CCCC2 | > 39.8 µM (inactive)
Cc1ccc(CN2CC(C(=O)Nc3ncc(C)s3)CC2=O)cc1 (stereo unspecified) | > 39.8 µM (inactive)
O=c1cc(N2CCN(c3cccc(Cl)c3)CC2)[nH]c(=O)n1C1CCCCC1 | > 39.8 µM (inactive)
Cc1cnc(NC(=O)C2CC(=O)N(c3ccc4c(c3)OCCO4)C2)s1 (stereo unspecified) | > 39.8 µM (inactive)
COc1cccc(NC(=O)CSc2nc3ncc(Br)cc3[nH]2)c1 | > 39.8 µM (inactive)
NC(=O)c1nn(-c2ccccc2)nc1NC(=O)CSc1nnnn1-c1ccc(Cl)cc1 | > 39.8 µM (inactive)
